# Data from ChEMBL document CHEMBL1828518, “Arylazolylthioacetanilide. Part 8: Design, synthesis and biological evaluation of novel 2-(2-(2,4-dichlorophenyl)-2H-1,2,4-triazol-3-ylthio)-N-arylacetamides as potent HIV-1 inhibitors” (Eur J Med Chem, 2011).
# Calls of active or inactive are those of the source. The calls are words filed in the database; no cut-off is given here.
# Legend:
# [1] = tested on: Human immunodeficiency virus 2; assay: Antiviral activity against HIV-2 ROD infected in human MT4 cells assessed as inhibition of virus-induced syncytium formation after 5 days by MTT assay; type: functional, organism-based; settings: Human immunodeficiency virus 2, ISOLATE ROD, MT4, 120 h
# Procedure, shortened: (§1)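 MT-4 cells (exponentially growing, spun 5 min at 1000 rpm, resuspended at 6 × 10⁵ cells/mL) infected with HIV-1 IIIB or HIV-2 ROD at 100–300 CCID50. Compounds added at infection in triplicate wells as serial fivefold dilutions, with untreated infected and mock-infected controls. Viability read by MTT at 540 and 690 nm after 5 days, from the median OD of three wells.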
# [2] = tested on: Human immunodeficiency virus 1; assay: Antiviral activity against HIV-1 3B harboring RT K103N mutant infected in human MT4 cells assessed as inhibition of virus-induced syncytium formation after 5 days by MTT assay; type: functional, organism-based; settings: Human immunodeficiency virus 1, 3B, MT4, 120 h
# Procedure, shortened: (§2)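 Exponentially growing MT-4 cells, pelleted and resuspended at 6 × 10⁵ cells/mL, were infected with virus stock at 100-300 CCID50. Test compounds were added at infection as serial fivefold dilutions, in triplicate wells. After 5 days, viability was read by MTT reduction at 540 and 690 nm using the median OD of three wells.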
# [3] = tested on: Human immunodeficiency virus 1; assay: Antiviral activity against HIV-1 3B infected in human MT4 cells assessed as inhibition of virus-induced syncytium formation after 5 days by MTT assay; type: functional, organism-based; settings: Human immunodeficiency virus 1, 3B, MT4, 120 h; procedure, shortened: as §1
# [4] = Cytotoxicity against human MT4 cells assessed as cell viability after 5 days by MTT assay; type: cell-based
# Procedure, shortened: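 MT-4 cells at 6 × 10⁵ cells/mL, mock-infected with culture medium and run in parallel with the antiviral plates. Test compounds given as serial fivefold dilutions in triplicate wells. After 5 days viability read by MTT reduction to formazan at 540 and 690 nm, using the median OD of three wells.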
# [5] = Selectivity index, ratio of CC50 for human MT4 cells to EC50 for HIV-1 3B infected in human MT4 cells; type: toxicity, cell-based; settings: uninfected and infected with HIV-1 3B, read-out: Ratio CC50/EC50
# Procedure, shortened: (§3)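 Selectivity index calculated as CC50 divided by EC50. Both values come from MTT readings taken 5 days after infection, on mock-infected and virus-infected MT-4 cells run in parallel.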
# [6] = tested on: Human immunodeficiency virus 1; assay: Antiviral activity against HIV-1 3B harboring RT E138K mutant infected in human MT4 cells assessed as inhibition of virus-induced syncytium formation after 5 days by MTT assay; type: functional, organism-based; settings: Human immunodeficiency virus 1, 3B, MT4, 120 h; procedure, shortened: as §2
# [7] = tested on: Human immunodeficiency virus 1; assay: Ratio of EC50 for HIV-1 3B harboring RT E138K mutant infected in human MT4 cells to EC50 for wild type HIV-1 3B infected in human MT4 cells; type: functional
# Procedure, shortened: (§4)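 Fold resistance is the EC50 against the drug-resistant strain divided by the EC50 against wild-type HIV-1 IIIB. Both values come from the same MT-4 assay: 5-day infection, MTT viability read-out, and serial fivefold compound dilutions in triplicate wells.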
# [8] = tested on: Human immunodeficiency virus 1; assay: Antiviral activity against HIV-1 3B harboring RT K103N and Y181C mutant infected in human MT4 cells assessed as inhibition of virus-induced syncytium formation after 5 days by MTT assay; type: functional, organism-based; procedure, shortened: as §2
# [9] = tested on: Human immunodeficiency virus 1; assay: Antiviral activity against HIV-1 3B harboring RT Y188L mutant infected in human MT4 cells assessed as inhibition of virus-induced syncytium formation after 5 days by MTT assay; type: functional, organism-based; procedure, shortened: as §2
# [10] = tested on: Human immunodeficiency virus 1; assay: Antiviral activity against HIV-1 3B harboring RT F227L and V106A mutant infected in human MT4 cells assessed as inhibition of virus-induced syncytium formation after 5 days by MTT assay; type: functional, organism-based; procedure, shortened: as §2
# [11] = tested on: Human immunodeficiency virus 1; assay: Ratio of EC50 for HIV-1 3B harboring RT L100I mutant infected in human MT4 cells to EC50 for wild type HIV-1 3B infected in human MT4 cells; type: functional; procedure, shortened: as §4
# [12] = tested on: Human immunodeficiency virus 1; assay: Antiviral activity against HIV-1 3B harboring RT Y181C mutant infected in human MT4 cells assessed as inhibition of virus-induced syncytium formation after 5 days by MTT assay; type: functional, organism-based; procedure, shortened: as §2
# [13] = target: Human immunodeficiency virus type 1 reverse transcriptase (Human immunodeficiency virus 1, UniProt Q72547); assay: Inhibition of HIV-1 reverse transcriptase assessed as inhibition of biotin-dUTP incorporation […] by colorimetry
# Procedure, shortened: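 Purified recombinant HIV-1 RT with a […] template primer. Read-out is colorimetric detection of biotin-dUTP incorporated into the homopolymer template primer, with nucleotides linked to the microtiter plate.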
# [14] = tested on: Human immunodeficiency virus 1; assay: Ratio of EC50 for HIV-1 3B harboring RT K103N mutant infected in human MT4 cells to EC50 for wild type HIV-1 3B infected in human MT4 cells; type: functional; procedure, shortened: as §4
# [15] = Selectivity index, ratio of CC50 for human MT4 cells to EC50 for HIV-2 ROD infected in human MT4 cells; type: toxicity, cell-based; settings: uninfected and infected with HIV-2 ROD, read-out: Ratio CC50/EC50; procedure, shortened: as §3
# [16] = tested on: Human immunodeficiency virus 1; assay: Antiviral activity against HIV-1 3B harboring RT L100I mutant infected in human MT4 cells assessed as inhibition of virus-induced syncytium formation after 5 days by MTT assay; type: functional, organism-based; settings: Human immunodeficiency virus 1, 3B, MT4, 120 h; procedure, shortened: as §2
SMILES,EC50 [1] [µM],EC50 [2] [µM],EC50 [3] [µM],CC50 at 120 h [4] [µM],selectivity ratio [5],EC50 [6] [µM],Ratio EC50 [7],inhibition [8],inhibition [9],inhibition [10],Ratio EC50 [11],inhibition [12],IC50 [13] [µM],Ratio EC50 [14],selectivity ratio [15],EC50 [16] [µM],"EC50 ([8]; Human immunodeficiency virus 1, 3B, MT4, 120 h) [nM]"
CCOC(=O)c1ccc(NC(=O)CSc2ncnn2-c2ccc(Cl)cc2Cl)c(Br)c1,> 33.1,9.54,4.68,33.1,7,> 38.7,>6.7,inactive,inactive,inactive,1.9,inactive,297,1.6,< 1,10.8,
O=C(CSc1ncnn1-c1ccc(Cl)cc1Cl)Nc1cccnc1Cl,> 98.5,10.5,4.99,98.5,20,6.79,4.3,inactive,inactive,inactive,4.4,inactive,,2.8,< 1,15.4,
Cc1cn([C@H]2C[C@H](N=[N+]=[N-])[C@@H](CO)O2)c(=O)[nH]c1=O [ZIDOVUDINE],0.0033,0.011,0.0076,> 88.3,> 11600,0.02,1.4,inactive,inactive,inactive,0.32,inactive,,0.71,> 28300,0.0049,
COC(=O)c1ccc(NC(=O)CSc2ncnn2-c2ccc(Cl)cc2Cl)cc1,> 26.3,,> 26.3,26.3,< 1,,,,,,,,,,< 1,,
CC(C)Nc1cccnc1N1CCN(C(=O)c2cc3cc(NS(C)(=O)=O)ccc3[nH]2)CC1.CS(=O)(=O)O [DELAVIRDINE MESYLATE],,1.72,,,,0.06,1.9,inactive,inactive,inactive,68.3,inactive,,52.8,,2.23,
Cc1ccnc2c1NC(=O)c1cccnc1N2C1CC1 [NEVIRAPINE],> 15,7.25,0.19,> 15,,0.18,,inactive,inactive,inactive,,inactive,,,,1.92,
O=C1Nc2ccc(Cl)cc2[C@@](C#CC2CC2)(C(F)(F)F)O1 [EFAVIRENZ],,0.108,,,,0.0055,,inactive,inactive,inactive,,inactive,,,,0.054,
O=C(CSc1ncnn1-c1ccc(Cl)cc1Cl)Nc1ccccc1Cl,> 29.1,16.1,6.21,29.1,5,20.9,3.6,inactive,inactive,inactive,3.7,inactive,,2.8,< 1,21.4,
O=C(CSc1ncnn1-c1ccc(Cl)cc1Cl)Nc1ccccc1F,> 38.4,,> 38.4,38.4,< 1,,,,,,,,,,< 1,,
O=C(CSc1ncnn1-c1ccc(Cl)cc1Cl)Nc1ccccc1Br,> 95.1,8.36,4.85,95.1,20,28.2,6.6,inactive,inactive,inactive,6,inactive,,1.9,< 1,25.7,
NS(=O)(=O)c1ccc(NC(=O)CSc2nnc(Br)n2-c2ccc(C3CC3)c3ccccc23)c(Cl)c1,,,,,,,,,,,,,,,,,230
O=C(CSc1ncnn1-c1ccc(Cl)cc1Cl)Nc1ccc(Cl)cc1Cl,> 172,,34.4,172,5,,,,,,,,,,< 1,,
CCOC(=O)c1ccc(NC(=O)CSc2ncnn2-c2ccc(Cl)cc2Cl)cc1,> 22.8,,> 22.8,22.8,< 1,,,,,,,,,,< 1,,
O=c1[nH]cnc2c1ncn2[C@H]1CC[C@@H](CO)O1 [DIDANOSINE],16,,8.86,> 211,> 24,,,,,,,,,,> 13,,
Cc1ccc(NC(=O)CSc2ncnn2-c2ccc(Cl)cc2Cl)c([N+](=O)[O-])c1,> 285,,> 285,> 285,,,,,,,,,,,,,
COC(=O)c1ccc(NC(=O)CSc2ncnn2-c2ccc(Cl)cc2Cl)c(Br)c1,> 59.3,7.73,4.13,59.3,14,≥ 15.2,>=4.3,inactive,inactive,inactive,2,inactive,385,2.2,< 1,6.95,
Cc1ccccc1NC(=O)CSc1ncnn1-c1ccc(Cl)cc1Cl,> 106,,32.4,106,3,,,,,,,,,,< 1,,
Cc1ccc(NC(=O)CSc2ncnn2-c2ccc(Cl)cc2Cl)c(Br)c1,> 184,,> 184,> 184,,,,,,,,,,,,,
CC(=O)c1ccc(NC(=O)CSc2ncnn2-c2ccc(Cl)cc2Cl)c(Br)c1,> 114,,> 114,114,< 1,,,,,,,,,,< 1,,
O=C(CSc1ncnn1-c1ccc(Cl)cc1Cl)Nc1ccc(Cl)cc1Br,> 189,,> 189,189,< 1,,,,,,,,,,< 1,,
Cc1cc(C#N)cc(C)c1Oc1nc(Nc2ccc(C#N)cc2)nc(N)c1Br [ETRAVIRINE],,0.00184,,,,0.008,2.6,inactive,inactive,inactive,1.54,inactive,,0.62,,0.0046,
O=C(CSc1ncnn1-c1ccc(Cl)cc1Cl)Nc1ccccc1[N+](=O)[O-],> 187,7.42,2.78,187,67,9.45,2.3,inactive,inactive,inactive,2.1,inactive,> 471,1.8,< 1,8.51,
Nc1ccn([C@H]2CC[C@@H](CO)O2)c(=O)n1 [ZALCITABINE],0.88,,0.75,> 94,> 127,,,,,,,,,,> 108,,
